Consider nine compounds from ChEMBL document CHEMBL4130378, “Discovery of pentacyclic triterpene 3β-ester derivatives as a new class of cholesterol ester transfer protein inhibitors” (Eur J Med Chem, 2017).

Data set [1] has as its target T1, Cholesteryl ester transfer protein (Homo sapiens, UniProt P11597).
T1 sequence (P11597 whole entry): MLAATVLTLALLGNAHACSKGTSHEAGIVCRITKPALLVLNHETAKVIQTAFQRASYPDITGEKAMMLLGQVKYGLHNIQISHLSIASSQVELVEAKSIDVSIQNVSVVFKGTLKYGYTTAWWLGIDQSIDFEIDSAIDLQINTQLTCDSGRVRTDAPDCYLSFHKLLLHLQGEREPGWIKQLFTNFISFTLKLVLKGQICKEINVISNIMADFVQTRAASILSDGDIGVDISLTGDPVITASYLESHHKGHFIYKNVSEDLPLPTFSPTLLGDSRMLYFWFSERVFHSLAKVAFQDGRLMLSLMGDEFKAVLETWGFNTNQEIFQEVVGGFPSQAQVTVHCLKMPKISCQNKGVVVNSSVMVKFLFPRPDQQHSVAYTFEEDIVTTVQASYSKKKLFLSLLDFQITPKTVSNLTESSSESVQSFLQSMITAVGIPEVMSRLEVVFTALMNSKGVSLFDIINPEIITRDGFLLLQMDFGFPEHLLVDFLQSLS
Put plainly: Inhibition of recombinant human CETP after 3 hrs using fluorescent cholesteryl containing HDL after 3 hrs by fluorescence assay.

In data set [2] the test system is Mus musculus. The experiment in a line: Induction of plasma triglyceride levels in transgenic ap2-CETPTg mouse model at 30 mg/kg, po qd for 14 days measured 2 hrs post dose on day 14 by automated lipid analyzer relative to control. It is filed as ADME, organism-based. Conditions: in vivo; call rule not given here. The essentials:
(§1)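 ap2-CETPTg mice, which express human CETP in adipose tissue. Oral 30 mg/kg once daily for two weeks in DMSO/cremophor/saline 3:4:93. Retro-orbital blood drawn 2 h after the day-14 dose. HDL-C, LDL-C, TG and TC measured on an automated lipid analyzer, mean ± SD (n ≥ 6), versus control group.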

Data set [3] deals with Cavia porcellus. Put plainly: Hypolipidemic activity in high-fat fed guinea pig model assessed as reduction in plasma LDL cholesterol levels at 30 mg/kg administered via oral gavage as qd for 14 days measured 2 hrs post dose on day 14 relative to control. Set-up: scale not given: the % may be the effect or the level left. It is filed as functional. In short, it runs like this:
(§2)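 Male guinea pigs, 12 weeks old, fed a high-fat diet (2.5% coconut oil, 0.25% cholesterol) for two weeks. Gavage at 30 mg/kg once daily for two weeks while the diet continued. Plasma taken retro-orbitally 2 h after the day-14 dose. HDL-C, LDL-C, TG and TC reported as mean ± SD (n ≥ 6) versus the untreated high-fat model group.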

The nature of data set [4]: Octanol-water partition coefficient, log P of the compound at pH 7.4 by HPLC based shake flask method. The class given is physicochemical.
Data set [5] concerns Cavia porcellus. Put plainly: Antihyperlipidemic activity in high-fat fed guinea pig model assessed as increase in plasma HDL cholesterol level at 30 mg/kg administered via oral gavage as qd for 14 days measured 2 hrs post dose on day 14 relative to control. The class given is functional. In short, it runs like this:
as §2

Data set [6] has as its system Mus musculus. Put plainly: Hypolipidemic activity in transgenic ap2-CETPTg mouse model assessed as reduction in plasma LDL cholesterol levels at 30 mg/kg, po qd for 14 days measured 2 hrs post dose on day 14 by automated lipid analyzer relative to control. The class given is functional. Set-up: scale not given: the % may be the effect or the level left. The essentials:
as §1

Data set [7] has as its system Mus musculus. Put plainly: Induction of plasma total cholesterol levels in transgenic ap2-CETPTg mouse model at 30 mg/kg, po qd for 14 days measured 2 hrs post dose on day 14 by automated lipid analyzer relative to control. It is filed as ADME, organism-based. Conditions: in vivo. In short, it runs like this:
as §1

Data set [8] is described as follows: MRT (0 to infinity) in normal fed guinea pig at 30 mg/kg administered via oral gavage by LC-MS/MS analysis. The class given is ADME, organism-based, Cavia porcellus. The settings on record: in vivo.
Data set [9] in a line: AUC (0 to infinity) in normal fed guinea pig at 30 mg/kg administered via oral gavage by LC-MS/MS analysis. It is filed as ADME, organism-based, Cavia porcellus. Further details: dose 30 mg/kg, route oral, time infinity. The settings on record: in vivo.
Data set [10] is described as follows: AUC (0 to 48 hrs) in normal fed guinea pig at 30 mg/kg administered via oral gavage by LC-MS/MS analysis. It is filed as ADME, organism-based, Cavia porcellus. Further details: time < 48 hr, dose 30 mg/kg, route oral. Conditions: in vivo.
Data set [11] can be described thus: Tmax in normal fed guinea pig at 30 mg/kg administered via oral gavage by LC-MS/MS analysis. Conditions: in vivo. The class given is ADME, organism-based, Cavia porcellus.
In data set [12] the test system is Cavia porcellus. Put plainly: Drug level in normal fed guinea pig treated with 3-beta-[(2-Carboxyphenyl)carbonyloxy]-olean-12-en-28-oic acid at 30 mg/kg administered via oral gavage by LC-MS/MS analysis. The class given is ADME, organism-based. Conditions: in vivo.
Data set [13] is described as follows: Cmax in normal fed guinea pig at 30 mg/kg administered via oral gavage by LC-MS/MS analysis. It is filed as ADME, organism-based, Cavia porcellus. Set-up: dose 30 mg/kg, route oral. The settings on record: in vivo.
Data set [14] is described as follows: MRT (0 to 48 hrs) in normal fed guinea pig at 30 mg/kg administered via oral gavage by LC-MS/MS analysis. The class given is ADME, organism-based, Cavia porcellus. Conditions: in vivo.
The nature of data set [15]: Terminal half life in normal fed guinea pig at 30 mg/kg administered via oral gavage by LC-MS/MS analysis. It is filed as ADME, organism-based, Cavia porcellus. The settings on record: in vivo, read-out: beta t1/2 (converted).
Data set [16] has as its target T2, Pancreatic triacylglycerol lipase (Sus scrofa, UniProt P00591).
T2 sequence (P00591 whole entry): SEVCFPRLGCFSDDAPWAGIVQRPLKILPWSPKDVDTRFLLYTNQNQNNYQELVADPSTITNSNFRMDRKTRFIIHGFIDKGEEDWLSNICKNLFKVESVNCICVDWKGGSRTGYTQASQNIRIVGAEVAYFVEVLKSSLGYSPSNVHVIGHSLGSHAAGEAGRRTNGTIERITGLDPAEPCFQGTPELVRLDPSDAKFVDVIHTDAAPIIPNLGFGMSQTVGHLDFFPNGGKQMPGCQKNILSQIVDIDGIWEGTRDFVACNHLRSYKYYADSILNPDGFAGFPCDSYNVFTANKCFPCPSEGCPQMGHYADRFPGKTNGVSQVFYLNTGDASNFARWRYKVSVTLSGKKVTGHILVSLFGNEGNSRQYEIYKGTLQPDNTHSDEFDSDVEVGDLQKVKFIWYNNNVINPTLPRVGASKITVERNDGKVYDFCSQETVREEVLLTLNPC
Put plainly: Inhibition of porcine pancreatic lipase using 2,3-dimercaptopropan-1-ol tributyrate as substrate preincubated for 5 mins followed by substrate addition measured after 30 mins by colorimetric assay.

With `CC(=O)O[C@H]1CC[C@]2(C)[C@H]3CC=C4[C@@H]5CC(C)(C)CC[C@]5(C(=O)O)CC[C@@]4(C)[C@]3(C)CC[C@H]2C1(C)C` [ACETYL OLEANOLIC ACID], in data set [1], the half-inhibitory concentration (IC50) entry is “Not Active”.
In the case of `COc1cc(F)c(C(C)C)cc1-c1ccc(C(F)(F)F)cc1CN1C(=O)O[C@H](c2cc(C(F)(F)F)cc(C(F)(F)F)c2)[C@@H]1C` [ANACETRAPIB], the Activity in data set [2] was determined as 4.7%; in data set [3], 30.2%; in data set [5], 82.2%; in [6], 40.4%; in [7], 17.8%. The logD in data set [4] came out at 0.73.
`C=C(C)[C@@H]1CC[C@]2(C(=O)O)CC[C@]3(C)[C@H](CC[C@@H]4[C@@]5(C)CC[C@H](O)C(C)(C)[C@@H]5CC[C@]43C)[C@@H]12` [BETULINIC ACID]: the 50% inhibitory concentration (IC50) entry in [1] was “Not Active”.
Regarding `CCC(CC)CC1(C(=O)Nc2ccccc2SC(=O)C(C)C)CCCCC1` [DALCETRAPIB], the log distribution coefficient (logD) in data set [4] is 0.92.
Same read-out and setting: the same measure for `Cc1cc(C)c2c(c1)[C@@H](N(Cc1cc(C(F)(F)F)cc(C(F)(F)F)c1)c1nnn(C)n1)CCCN2C[C@H]1CC[C@H](C(=O)O)CC1` [EVACETRAPIB]: 0.51.
As for `CC1(C)CC[C@]2(C(=O)O)CC[C@]3(C)C(=CC[C@@H]4[C@@]5(C)CC[C@H](OC(=O)CCC(=O)O)C(C)(C)[C@@H]5CC[C@]43C)[C@@H]2C1` [OLEANOLIC ACID 3-O-SUCCINATE], the IC50 in [1] (read-out: IC50) is 4.3 µM.
Compound `CC1(C)CC[C@]2(C(=O)O)CC[C@]3(C)C(=CC[C@@H]4[C@@]5(C)CC[C@H](O)C(C)(C)[C@@H]5CC[C@]43C)[C@@H]2C1` [OLEANOLIC_ACID] had an MRT inf in data set [8] of 15 h. For the same compound, the total exposure AUC(0-inf) in [9] amounted to 312 ng·h/mL. In addition, the AUC(0-t) at 48 h in data set [10] amounted to 291 ng·h/mL. Further, the Tmax in data set [11] came out at 0.75 h. Besides, the Drug metabolism entry in data set [12] is recorded as “Metabolite_Detected”. In data set [13], this compound had a Cmax of 52.2 ng/mL. The MRT last in data set [14] was found to be 11.7 h. The half-life in [15] was 11.7 h. Besides, in data set [16], the IC50 is 182 µM.
Compound `CCOC(=O)N1c2ccc(C(F)(F)F)cc2[C@@H](N(Cc2cc(C(F)(F)F)cc(C(F)(F)F)c2)C(=O)OC)C[C@H]1CC` [TORCETRAPIB] displayed a logD in [4] of 1.05.
Consider `C[C@H]1[C@H](C)CC[C@]2(C(=O)O)CC[C@]3(C)C(=CC[C@@H]4[C@@]5(C)CC[C@H](O)C(C)(C)[C@@H]5CC[C@]43C)[C@H]12` [URSOLIC ACID], for which the IC50 in data set [1] (read-out: IC50) came out at 46.6 µM.
